High-throughput results from PubChem.
The list is not random: actives were taken first. Their share in the collection is about 2.3%.
NPY Y1 blocker = blocks the human neuropeptide Y Y1 receptor. AID 1040. hit rate 1% among 200,000. HEK293-CNG Y1 cells, membrane potential fluorescence; NPY at EC95, then isoproterenol. inhibition, % at 3.6 µM;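 active = inhibition above the campaign mean inhibition of all tested compounds plus 3 SD, cut at about 20% in these data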;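 also: 0% = DMSO wells given NPY plus isoproterenol and 100% = isoproterenol alone without NPY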
Target sequence (P25929 whole entry, looked up): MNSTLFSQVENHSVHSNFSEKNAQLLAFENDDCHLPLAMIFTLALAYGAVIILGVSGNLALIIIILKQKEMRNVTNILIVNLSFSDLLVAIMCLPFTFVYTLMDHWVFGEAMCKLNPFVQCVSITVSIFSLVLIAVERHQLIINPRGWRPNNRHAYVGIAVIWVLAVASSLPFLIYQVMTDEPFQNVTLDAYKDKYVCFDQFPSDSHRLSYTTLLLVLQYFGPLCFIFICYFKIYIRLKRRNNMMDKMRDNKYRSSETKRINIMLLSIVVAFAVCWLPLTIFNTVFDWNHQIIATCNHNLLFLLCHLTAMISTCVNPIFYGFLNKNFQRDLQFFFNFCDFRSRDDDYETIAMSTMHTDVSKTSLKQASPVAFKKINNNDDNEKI
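Test system – HEK293 Y1/CNG channel cell line · Also added – NPY agonist 25 nM, then isoproterenol 1 µM plus Ro 20-1724 25 µM · Compound dosing – one concentration, 3.6 µM, in 0.4% DMSO · Schedule – compound incubation 1 h at room temperature, readout 45 min post-stimulation · Technique – fluorescence, membrane potential probe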
NPY-Y2 antag = antagonists of human neuropeptide Y receptor Y2. hit rate 0.99% among 140,000. inhibition, % at 2.7 µM. NPY-Y2 expressing cells, antagonist mode. P49146. AID 793;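 also: 0% = vehicle with agonist challenge and 100% = reference antagonist with challenge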
NPY-Y2 PAM-ag = potentiates or activates human NPY-Y2 receptor; hit rate 0.45% among 220,000; P49146; cells expressing NPY-Y2, potentiator/agonist read-out; activation, % at 3.6 µM; AID 1359; in the data active = activation above about 27%;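 also: cells stimulated with NPY near EC25 plus isoproterenol at EC100; 0% = vehicle plus submaximal agonist and 100% = vehicle plus saturating agonist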
Calpain2 inh = inhibitors of pig calpain II. inhibition, % at 16 µM. purified calpain II, fluorogenic peptide substrate, 30 min. hit rate 0.37% among 220,000;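 active = inhibition above about 50%, limit read from the data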
TbHK1 inh = blocks Trypanosoma brucei hexokinase 1 activity; recombinant TbHK1, G6PDH-coupled NADH A340; inhibition, % at 10 µM; hit rate 0.11% among 220,000;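 active = inhibition of 50% or more in the single-dose primary screen; inactive = inhibition below 50%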
NPY1 pot ag = potentiators or agonists of human neuropeptide Y receptor Y1. P25929. NPY-Y1 expressing cells, potentiator/agonist activation. activation, % at 3.6 µM. hit rate 0.37% among 220,000. AID 1304; in the data active = activation above about 33%, passing the limit was not always enough;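 also: cells stimulated with NPY at EC10 then isoproterenol at EC100; 0% = low agonist plus stimulus and 100% = saturating agonist plus stimulus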
NPY-Y1 ant conf = confirmation of human neuropeptide Y receptor Y1 antagonists; AID 1254; shares compounds with NPY Y1 blocker; hit rate 21% among 1,200; HEK293-CNG NPY-Y1, membrane potential fluorescence, cAMP; NPY challenge against isoproterenol-raised cAMP; inhibition, % at 3.6 µM; in the data active = inhibition above about 20%;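 also: 0% = vehicle with agonist plus stimulus and 100% = stimulus alone without agonist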
NPY2 antag ctr = antagonizes human NPY-Y2, counter-screen to NPY-Y1 antagonists; hit rate 28% among 1,200; inhibition, % at 3.6 µM; HEK293 NPY-Y2 CNG membrane potential fluorescence, antagonism; cells given NPY, then isoproterenol; shares compounds with NPY Y1 blocker;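 also: 0% = DMSO with agonist challenge and 100% = reference antagonist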
Starred values were filed as active, the others as inactive; i = inactive; nt = no result given. Rule as the data show it, unless noted: active = inhibition above about 17%; inactive = the rest.

SMILES	NPY Y1 blocker	NPY-Y2 antag	NPY-Y2 PAM-ag	Calpain2 inh	TbHK1 inh	NPY1 pot ag	NPY-Y1 ant conf	NPY2 antag ctr
CC(=O)c1cccc(NC(=S)NC(=O)c2ccccc2)c1	-1	3	-2	-4	15	1	nt	nt
O=C(C[n+]1cc(-c2ccccc2)n2c1CCCCC2)c1ccc(Br)cc1	42*	nt	-9	-8	13	-9	22*	19*
COc1cc(/C=N/Nc2nc3ccccc3s2)cc([N+](=O)[O-])c1O	nt	nt	-9	31	-92	3	nt	nt
O=C(NC1CCCC1)C(c1ccncc1)N(Cc1ccccc1)C(=O)Cc1cccs1 (configuration not stated)	21*	8	3	19	1	-7	4	6
CCCn1nnc(NC(=O)c2cccc(Cl)c2)n1	51*	2	-9	10	1	10	1	1
CCc1ccc2nc(NC(=O)CCCc3cccs3)sc2c1	24*	7	-21	-1	-3	-39	11	8
COc1ccc2c(c1)C(C)=CC(C)(C)N2C(=O)CSc1nnc(-c2ccc(C)cc2)o1	23*	16	-36	0	-5	-46	12	11
O=C(OCc1cn(-c2ccc(Cl)cc2)nn1)c1ccccc1	21*	8	-14	-16	-3	-27	10	12
COc1ccc(C(=O)Oc2cc3c4c(c2)C(C)=CC(C)(C)N4C(=O)C3=O)cc1OC	-2	2	-13	-69	-1	8	nt	nt
CC(C)C(C)NC(=O)COC(=O)c1cc(S(=O)(=O)N(C)C)ccc1N1CCCC1 (configuration not stated)	1	nt	6	-6	-14	-10	nt	nt
COc1ccc(-c2cc(-c3n[nH]c(=S)n3-c3cc(OC)ccc3OC)[nH]n2)cc1	27*	5	-36	18	-1	-70	23*	44*
COc1cc(OC)cc(C(=O)NNC(=S)NC2CC2)c1	-1	nt	-27	5	3	3	nt	nt
COc1cc(CCC(=O)OCC(=O)NC(=O)c2ccc(Cl)cc2)cc(OC)c1OC	1	nt	8	-38	-1	7	nt	nt
CC(C)(C)NCC(=O)N/N=C/c1ccc(OCc2ccccc2)cc1	25*	nt	-33	-2	8	-35	21*	31*
CC(C)(SC(=S)N1CCCCCC1)C(=O)O	3	nt	7	-6	-2	-8	nt	nt
O=S(N1CCCCC1)C12CC3CC(CC(C3)C1)C2 (configuration not stated)	-1	nt	-7	-24	1	18	nt	nt
COc1ccc(C(=O)NC(=S)Nc2ccc(CN3CCCCC3)cc2)cc1Cl	28*	nt	-40	2	2	-39	14	23*
CCNCc1ccc(OCc2ccccc2F)c(OC)c1	3	nt	-3	-15	-2	-17	nt	nt
CC1(C)CC(=O)C=C(NNC(=O)OC(C)(C)C)C1	22*	nt	-5	-10	-14	-13	-2	1
Brc1ccc(-c2noc(COc3ccc4ccccc4c3)n2)o1	29*	14	-49	-4	8	-70	17	10
COc1ccc(CCNC(=O)Cn2nnc(-c3cccc(OC)c3OC)n2)cc1OC	-2	-2	-1	12	-1	-16	nt	nt
O=C(NCc1cccnc1)/C(=C/c1ccc(-c2ccc(Cl)cc2)o1)S(=O)(=O)c1ccccc1	25*	13	-29	-81	-23	-35	9	22*
Cc1ccc(COc2ccc(Br)cc2/C=N/O)cc1	14	15	-25	28	-1	-22	nt	nt
COc1ccccc1-n1c(=O)c(C#N)c(-c2ccc([N+](=O)[O-])cc2)c2cc(C(=O)c3cc(F)ccc3O)cnc21	-2	nt	0	-77	-11	19	nt	nt
Cn1c(=O)c(C(=O)COc2ccc(F)cc2Cl)c(N)n(Cc2ccccc2)c1=O	32*	nt	-19	-33	0	0	10	55*
SMILES	NPY Y1 blocker	NPY-Y2 antag	NPY-Y2 PAM-ag	Calpain2 inh	TbHK1 inh	NPY1 pot ag	NPY-Y1 ant conf	NPY2 antag ctr
CC1CC(NS(=O)(=O)c2cccs2)CC(C)(C)C1 (configuration not stated)	-2	0	3	18	31	-7	nt	nt
CCCCOC(=O)C[N+](C)(C)CCOC1CC2CCC1(C)C2(C)C (configuration not stated)	28*	5	-9	0	14	-28	8	9
C=CCNC(=S)N/N=C/c1ccc(C(C)(C)C)cc1	23*	nt	-34	64*	11	-28	11	6
CC(C)CCC(O)(CCC(C)C)C(=O)NNc1ccccc1	15	13	-1	6	3	-7	nt	nt
CSc1nc(Oc2ccc(F)cc2)c2ccccc2n1	23*	11	-19	-3	3	-23	6	9
c1ccc(-c2ccccc2OCCCCN2CCCCCC2)cc1	24*	nt	-13	14	9	-14	9	11
CCOc1ccc(/C=C/C(=O)Nc2ccc3[nH]c(=O)[nH]c3c2)cc1	-6	2	-6	-1	1	-5	nt	nt
Cc1cc(Nc2ccc([N+](=O)[O-])cc2)nc2ccccc12	24*	nt	3	20	3	21	7	16
COc1ccc(-n2cc(CNC3CCN(C)CC3)c(-c3cccc(F)c3)n2)cc1	22*	nt	-41	-57	-5	-20	17	24*
COCCNC(=O)CSc1nnc(-c2ccccc2)c(-c2ccccc2)n1	1	nt	0	-23	-12	-8	nt	nt
Cc1ccc(C(=O)NC(=S)Nc2ccc(CN3CCCCC3)cc2)c(C)c1	24*	nt	-31	-5	2	-32	18	27*
CCOC(=O)/C(=N/Nc1ccccc1)Sc1nnc(CCc2ccccc2)n1-c1ccccc1	0	6	16	-7	-8	-1	nt	nt
CCOC(=O)c1c(NC(=O)CSc2nc3nc(C)cc(C)n3n2)sc(CC)c1C	-2	-2	8	-12	27	27	nt	nt
N/C(=N\OC(=O)c1ccc(Cl)cc1)c1ccc(Cl)cc1	7	0	3	-5	2	2	nt	nt
COc1ccccc1OCCNC(=O)Cc1ccc(Cl)c(Cl)c1	5	nt	1	10	-2	18	nt	nt
CCOC(=O)c1c(C)[nH]c(C2=NNC(=NC3CC3)SC2)c1C	5	nt	7	-14	-10	11	nt	nt
COc1ccnc(Oc2ccccc2)c1C(N)=O	6	nt	3	-17	-2	10	nt	nt
